Paper PMC3306222 (Biopolymers, 2011)
Where a SMILES comes first, the peptide text is derived from it. Bridges are numbered along the chain shown (N, C = ends). [ ]: non-standard residue; d: D form. S5 = C=CCCC[C@](C)(N)C(=O)O

What was measured:
[1] = assay type: physicochemical; settings: fit of NMR chemical shift changes with concentration, D2O, 298 K, pH 7.0
[2] = Dynamic light scattering of free peptides; assay type: physicochemical; settings: DLS, lower peptide concentration (100 µM)
In short: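 Free stapled peptide stocks, quantified by absorbance at 280 nm, were diluted into D₂O or H₂O to 100 µM or 1 mM and centrifuged at 6,000–8,000 g before loading. Light scattering was recorded as one hundred 5-s scans per sample at ambient temperature and corrected for solvent signal. Normalized intensity was plotted against radius, and the hydrodynamic radius and polydispersity index of major peaks were reported.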

[3] = target: CA-CTD dimerization helix peptide CTD dimerization helix (Human immunodeficiency virus 1) (UniProt O93182); settings: cited from earlier work

Kd of self-association, isodesmic model of indefinite association [1] [µM]	effective radius of gyration of monomer [2] [nm]	Compound	Kd [3] [µM]
2500 ± 1400	1	CC[C@H](C)[C@H](N)C(=O)N[C@H](C(=O)N[C@@H](Cc1ccccc1)C(=O)N[C@@]1(C)CCC/C=C\CCC[C@@](C)(C(=O)N[C@@H](Cc2ccc(O)cc2)C(=O)N[C@@H](Cc2ccc(O)cc2)C(=O)NCC(=O)N[C@@H](CCCCN)C(=O)N[C@@H](CCCCN)C(=O)N[C@@H](CCCCN)C(N)=O)NC(=O)[C@H](CC(C)C)NC(=O)[C@H](CC(C)C)NC(=O)[C@H](CC(=O)O)NC1=O)[C@@H](C)O [NYAD-13] (H-ITF[S5]DLL[S5]YYGKKK-NH2; staple (Z) 4-8; N-terminus and C-terminus assumed)	
		CA-CTD dimerization helix peptide CTD dimerization helix (from UniProt O93182)	17
